Assay outcomes deposited in PubChem BioAssay by several laboratories.
Compounds with a hit are over-represented: about 1.8% of the library has one in this group of screens.
Jurkat NFkB inh: inhibitors of the PMA/ionomycin-induced NF-kB reporter in Jurkat cells. PMA/ionomycin-induced NF-kB luciferase reporter, luminescence. inhibition, % at 4 µM. actives 0.53% (n = 330,000). AID 435003; in the data active = inhibition above about 50%
NR2E3 ag-1: agonists of human NR2E3 nuclear receptor; Q9Y5X4; actives 0.35% (n = 360,000); CHO-S Gal4-NCOR/VP16-NR2E3 two-hybrid, luciferase; inhibition of corepressor binding, % at 3.98 µM;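 active = inhibition above the mean of all tested compounds plus 3 SD, cut at about 70% in these data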;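 note: higher means lower luciferase signal from less NR2E3 corepressor binding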
Target sequence (Q9Y5X4 whole entry, looked up, the tested form may be a part): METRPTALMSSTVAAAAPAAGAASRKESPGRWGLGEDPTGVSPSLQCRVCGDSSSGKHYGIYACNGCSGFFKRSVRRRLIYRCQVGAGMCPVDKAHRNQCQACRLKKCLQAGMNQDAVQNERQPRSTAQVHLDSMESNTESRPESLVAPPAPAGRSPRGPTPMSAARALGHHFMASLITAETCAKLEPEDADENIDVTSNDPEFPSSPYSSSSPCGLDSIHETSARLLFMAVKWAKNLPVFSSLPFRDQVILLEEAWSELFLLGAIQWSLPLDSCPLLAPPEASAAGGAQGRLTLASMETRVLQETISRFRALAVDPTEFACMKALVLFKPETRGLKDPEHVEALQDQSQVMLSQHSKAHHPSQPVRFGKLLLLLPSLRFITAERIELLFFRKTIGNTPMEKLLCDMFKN
GalR3 antag: human GalR3 antagonism | O60755 | AID 651719 | inhibition, % at 3 µM | HEK293 GalR3-CNG cAMP membrane potential fluorescence; galR3 body fused to GalR1 C-terminus | actives 0.44% (n = 360,000);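 active = inhibition above the screen-wide average plus 3 SD, cut at about 13% in these data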;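 note: forskolin and galanin both at EC90 stimulate the cells; cAMP rise reported by CNG channel membrane potential dye signal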
NR2E3 ag-2: agonists of human nuclear receptor NR2E3; actives 0.12% (n = 320,000); Q9Y5X4; inhibition of corepressor binding, % at 4.78 µM; GST-NR2E3/biotin-RetCOR TR-FRET, 1536-well; AID 2300;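 active = percent inhibition above the cutoff of mean plus 3 SD of all tested compounds, set per screening campaign, cut at about 20% in these data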
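Format: 1536-well format; test system: GST-NR2E3 and biotin-RetCOR proteins; read-out basis: percent inhibition of TR-FRET ratio; timing: 5 h incubation at 4 °C; detection: time-resolved FRET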
Gli-Sufu antag: Gli-Sufu pathway antagonism; inhibition, % at 5 µM; AID 588413; Sufu-KO-LIGHT fibroblasts, Gli luciferase reporter luminescence; actives 0.74% (n = 340,000);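 active = inhibition above about 55%, limit read from the data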
697 NFkB inh: inhibitors of the PMA/ionomycin-induced NF-kB reporter in 697 B cells | 697 B-cell NF-kB luciferase reporter, 16 h | inhibition, % at 4 µM | actives 0.33% (n = 330,000); in the data active = inhibition above about 35%
Gli antag conf: confirmation of Gli-SUFU pathway antagonists | shares compounds with Gli-Sufu antag | Sufu-KO-LIGHT cells, Gli luciferase reporter, luminescence | inhibition, % at 5 µM | actives 40% (n = 2,500);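 active = mean inhibition at 5 µM reaching about 45%, limit read from the data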
SufuKO cytotox: counter-screen for Gli-SUFU antagonists: cytotoxicity; shares compounds with Gli-Sufu antag; Sufu-KO-LIGHT cells cytotoxicity, ATP luminescence; cytotoxicity, % at 5 µM; actives 32% (n = 2,500); AID 651994;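 active = mean cytotoxicity at 5 µM above about 25%, limit read from the data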;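 note: cells exposed to compound overnight for roughly 16 to 18 hours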
Wnt3a counter: inhibits Wnt3a reporter, counter-screen for Gli-SUFU antagonists. shares compounds with Gli-Sufu antag. Wnt-LIGHT cells, Wnt3a-driven luciferase reporter, luminescence. inhibition, % at 6.25 µM. actives 20% (n = 2,500);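 active = mean inhibition above about 25%, limit read from the data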
Hits are given with their value; – = inactive; · = not tested or not shown; ! = not confirmed by another sample.

SMILES	Jurkat NFkB inh	NR2E3 ag-1	GalR3 antag	NR2E3 ag-2	Gli-Sufu antag	697 NFkB inh	Gli antag conf	SufuKO cytotox	Wnt3a counter
COc1ccc(C(=O)N/C(=C/c2ccccc2F)C(=O)NCCN2CCOCC2)cc1OC	–	–	–	–	70.8	–	–	–	–
CCOC(=O)Nc1ccc2c(c1)N(C(=O)CNC)c1ccccc1CC2	–	–	–	–	–	–	–	–	–
Cc1ccc(S(=O)(=O)N2CCCCC2C(=O)NCc2ccco2)cc1 (stereo not drawn)	–	–	–	–	–	–	–	–	–
Cc1ccc(Cn2c(=O)n(C)c(=O)c3sccc32)cc1	–	–	–	–	–	–	·	·	·
O=C(Nc1cccc(NC(=O)c2ccco2)c1)c1ccccc1	–	–	–	–	–	–	–	–	–
Fc1cccc(-c2cc3nc4c(c(N5CCOCC5)n3n2)CCCC4)c1	–	–	–	–	–	–	·	·	·
CC1CCCN(c2ncnc3c2cnn3-c2ccccc2)C1 (stereo not drawn)	–	–	–	–	–	–	·	·	·
Cc1ccccc1CS(=O)(=O)Cc1ccc(C(=O)NCc2ccco2)o1	–	–	–	–	–	–	–	–	–
O=C(Nc1nc2ccc(S(=O)(=O)N3CCCCC3)cc2s1)C1CCCO1 (stereo not drawn)	–	–	–	–	–	–	·	·	·
COc1cc(/C=N/NC(=O)c2ccc3c(c2)OCO3)ccc1O	–	–	–	·	–	–	·	·	·
O=[N+]([O-])c1ccc(NN=Cc2cccc3ccccc23)nc1	·	–	–	·	–	·	·	·	·
CC(C)CCNC(=O)C1CCCN(S(=O)(=O)c2ccc3c(c2)CC(C)N3C(=O)C2CC2)C1 (stereo not drawn)	–	–	–	–	56.6	–	–	–	–
COc1ccc(CNCC(C)NCc2ccc(OC)c(OC)c2)cc1OC (stereo not drawn)	–	–	–	–	61	–	–	–	–
COc1ccc2c(c1)[C@@]1(OCCC=C[C@H]1C)C(=O)N2Cc1ccc(Br)cc1	·	·	–	·	·	·	·	·	·
O=C(OCCOc1cccc(Cl)c1)c1cc(S(=O)(=O)N2CCCCC2)ccc1N1CCOCC1	–	–	–	–	64	–	66	36	–
COC(=O)c1cc(C(=O)N2CCN(c3ccccc3OC)CC2)cc([N+](=O)[O-])c1	–	–	–	–	–	–	–	50	–
C=CC[C@]12C[C@@]3(O[C@H](c4ccccn4)N=C3C[C@H](c3ccc(OC)cc3)[C@H]1C)N(C1CCN(Cc3ccccc3)CC1)C2=O	·	·	–	·	·	·	·	·	·
CCc1ccccc1Nc1ncnc2ccccc12	–	–	–	–	·	–	·	·	·
COc1cc(C(=O)Nc2ccc3c(c2)nc(C)n3C)cc(OC)c1OC	–	–	–	–	–	–	·	·	·
Cc1nnsc1C(=O)Nc1ccc(S(=O)(=O)N2CCC(C)CC2)cc1	–	–	–	–	–	–	–	–	–
Cc1n(Cc2ccccc2)c2ccccc2[n+]1Cc1ccccc1	–	–	–	–	–	–	62	33	–
COc1ccc(NC(=O)N2CCc3cc(OC)c(OC)cc3C2)cc1	–	–	–	–	–	–	·	·	·
Cc1cc(C(C)(C)C)cc(C)c1S(=O)(=O)N1CCN(C(=O)c2cc([N+](=O)[O-])c[nH]c2=O)CC1	–	–	–	–	–	–	·	·	·
CCCCCn1c(=N)n(CC(O)COc2ccccc2OC)c2ccccc21 (stereo not drawn)	–	–	–	–	81!	–	–	–	–
